Broadly, the IC50 is the concentration needed to halve the response being measured. What is called inhibition is the share of the control response that was lost under treatment. A word on the Ki: it is the dissociation constant of the complex between target and ligand, obtained from inhibition or displacement. A higher Ki goes with lower affinity.

SMILES strings stand for the structures. The source made the active and inactive calls. The rule behind the calls is not given here.

Test [1] has as its target T1, Cruzipain (Trypanosoma cruzi, UniProt P25779). In words: Inhibition of Trypanosoma cruzi cruzain preincubated for 5 mins before substrate addition. A digest of the protocol: (§1)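 Cruzain IC50s were measured from dose-response curves with Triton X-100 in the assay buffer at either 0.01% or 0.001%. At 0.001% Triton, some runs included pre-incubation with BSA.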
In test [2] the target is T1, Cruzipain. In words: Inhibition of Trypanosoma cruzi cruzain preincubated for 5 mins before substrate addition in presence of 0.001% Triton X-100. A digest of the protocol: as §1
Test [3] can be described thus: Inhibition of Beta-lactamase AmpC at 50 uM preincubated for 5 mins before substrate addition. The essentials: (§2)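 β-Lactamase AmpC inhibition was tested at the concentration stated, both without and with 0.01% Triton X-100. A compound was called an aggregator when its inhibition was detergent-sensitive.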
The target in test [4] is Cruzipain (Trypanosoma cruzi) (UniProt P25779). Kind of test: Inhibition of Trypanosoma cruzi cruzain assessed as colloidal aggregates particles formation after 5 mins by flow cytometry. The essentials: (§3)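 Particle (aggregate) formation was assessed by flow cytometry, with some samples checked by dynamic light scattering. The value is the lowest concentration tested at which particles were seen.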
Chain of Cruzipain (Trypanosoma cruzi) (P25779 123-467 limits assumed): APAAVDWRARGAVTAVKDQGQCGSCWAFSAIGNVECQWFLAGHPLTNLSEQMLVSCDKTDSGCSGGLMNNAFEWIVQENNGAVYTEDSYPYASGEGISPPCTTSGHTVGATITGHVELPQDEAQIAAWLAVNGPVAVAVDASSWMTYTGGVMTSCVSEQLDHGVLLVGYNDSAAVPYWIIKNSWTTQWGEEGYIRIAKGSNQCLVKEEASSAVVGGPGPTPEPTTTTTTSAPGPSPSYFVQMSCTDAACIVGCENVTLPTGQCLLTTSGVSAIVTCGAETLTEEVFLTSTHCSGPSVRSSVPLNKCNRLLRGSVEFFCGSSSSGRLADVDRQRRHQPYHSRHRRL
(In general: In flow cytometry, cells or beads pass a laser one at a time.)

The target in test [5] is T1, Cruzipain. In words: Inhibition of Trypanosoma cruzi cruzain preincubated for 5 mins before substrate addition in presence of 0.001% Triton X-100 with 1 mg/ml bovine serum albumin.
Test [6] deals with T1, Cruzipain. In words: Inhibition of Trypanosoma cruzi cruzain preincubated for 5 mins before substrate addition in presence of 0.01% Triton X-100. A digest of the protocol: as §1
For test [7], the target named is Cruzipain (Trypanosoma cruzi) (UniProt P25779). Kind of test: Inhibition of Trypanosoma cruzi cruzain at 200 uM preincubated for 5 mins before substrate addition.
Test [8] has the same target. In words: Inhibition of Trypanosoma cruzi cruzain assessed as colloidal aggregates particles formation at 3.1 uM after 5 mins by dynamic light scattering assay.
The nature of test [9]: Inhibition of Beta-lactamase AmpC at 13 uM preincubated for 5 mins before substrate addition. A digest of the protocol:
as §2

In test [10] the target is Cruzipain (Trypanosoma cruzi) (UniProt P25779). Kind of test: Inhibition of Trypanosoma cruzi cruzain assessed as colloidal aggregates particles formation after 5 mins by flow cytometry in presence of 0.001% Triton X-100. A digest of the protocol: as §3
The target is the same in test [11]. Particulars: 5 uM.
For test [12] the target is unchanged. To be noted: 50 uM.
The target of test [13] is T1, Cruzipain. Kind of test: Competitive inhibition of Trypanosoma cruzi cruzain by Lineweaver-Burke plot analysis.
Test [14] is described as follows: Inhibition of Beta-lactamase AmpC preincubated for 5 mins before substrate addition in presence of 0.01% Triton X-100. A digest of the protocol:
(§4)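 AmpC β-lactamase inhibition measured without detergent and with 0.01% Triton X-100, at the compound concentrations listed per compound. A compound was classed as an aggregator if its inhibition was detergent-sensitive.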

Test [15] is described as follows: Inhibition of Beta-lactamase AmpC at 100 uM preincubated for 5 mins before substrate addition. A digest of the protocol: as §4
Test [16] deals with Cruzipain (Trypanosoma cruzi) (UniProt P25779). Particulars: 25 uM.

T1 sequence (P25779 whole entry): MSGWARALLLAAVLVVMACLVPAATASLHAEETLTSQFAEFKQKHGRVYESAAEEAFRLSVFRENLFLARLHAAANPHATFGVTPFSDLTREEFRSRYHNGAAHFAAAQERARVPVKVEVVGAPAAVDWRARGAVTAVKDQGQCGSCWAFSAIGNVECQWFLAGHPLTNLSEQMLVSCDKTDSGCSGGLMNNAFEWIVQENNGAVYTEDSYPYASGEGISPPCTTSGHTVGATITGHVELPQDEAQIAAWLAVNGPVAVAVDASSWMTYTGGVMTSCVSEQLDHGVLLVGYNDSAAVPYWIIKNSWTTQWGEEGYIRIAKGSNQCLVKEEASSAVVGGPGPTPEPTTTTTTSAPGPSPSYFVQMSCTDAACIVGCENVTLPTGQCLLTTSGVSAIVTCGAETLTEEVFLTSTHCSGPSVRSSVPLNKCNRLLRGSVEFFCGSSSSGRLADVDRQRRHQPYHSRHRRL

In the case of `Nc1ccccc1-c1nnc(C(=O)Nc2ccc3oc4c(c3c2)CCCC4)o1`, the IC50 at Cruzipain [1] and at Cruzipain [2] was 2 µM throughout. Further, in test [3], the inhibition result was “Active”. Besides, in [4], the Activity was > 100 µM.
`Nc1ccccc1-c1nnc(C(=O)Nc2cccc(N3CCCC3)c2)o1`: the IC50 amounted to 7 µM at Cruzipain [1], 7 µM on Cruzipain [2] and 99 µM at Cruzipain [5]. Further, the inhibition entry in test [3] was “Active”. Also, the Activity in test [4] came to 50 µM.
Consider `Cn1ccc(NC(=O)c2nnc(-c3ccccc3N)o2)n1`, for which the 50% inhibitory concentration (IC50) against Cruzipain [1], on Cruzipain [6] and on Cruzipain [2] was > 100 µM in each case. Moreover, in [4], the Activity amounted to 200 µM.
`Nc1ccccc1-c1nnc(C(=O)NC2CCc3ccccc32)o1` (stereo not drawn) displayed an IC50 at Cruzipain [1] of 17 µM.
On to `Nc1ccccc1-c1nnc(C(=O)Nc2ccc(N3CCOCC3)cc2)o1`, for which the IC50 on Cruzipain [1] and at Cruzipain [6] was 62 µM in each case.
On to `Nc1ccccc1-c1nnc(C(=O)NCc2ccccc2OC2CCOCC2)o1`, for which half-maximal inhibition at Cruzipain [1] (IC50) required 42 µM.
In the case of `Nc1ccccc1-c1nnc(C(=O)NCc2csc(-c3cccs3)n2)o1`, the IC50 against Cruzipain [1] and on Cruzipain [6] was 2 µM in each case.
In the case of `Cn1nccc1NC(=O)c1nnc(-c2ccccc2N)o1`, the IC50 against Cruzipain [1] and at Cruzipain [6] was > 100 µM throughout.
Regarding `Nc1ccccc1-c1nnc(C(=O)NCCCn2ccnc2)o1`, the IC50 against Cruzipain [1] was > 100 µM.
For `Nc1ccccc1-c1nnc(C(=O)N[C@@H]2c3ccccc3C[C@@H]2O)o1`, at Cruzipain [1], the IC50 was 32 µM.
Consider `Nc1ccccc1-c1nnc(C(=O)NCCN2CCOCC2)o1`, for which the IC50 against Cruzipain [1], at Cruzipain [6] and at Cruzipain [2] was > 100 µM each time.
As for `Nc1ccccc1-c1nnc(C(=O)Nc2nc(-c3ccc(Cl)cc3)cs2)o1`, half-maximal inhibition at Cruzipain [1] (IC50) was put at 3 µM.
Molecule `Nc1ccccc1-c1nnc(C(=O)NCc2c(N)cccc2F)o1` gave an IC50 on Cruzipain [1] of 52 µM.
The molecule `Nc1ccccc1C(=O)NCC(=O)NC1CCCCC1` returned an inhibition in test [7] of 15%.
Take `Nc1ccccc1-c1nnc(C(=O)NCc2ccc(Oc3ccccc3)cc2)o1`: the IC50 on Cruzipain [1] and on Cruzipain [6] was 6 µM each time.
`Cc1cccc(C(=O)OCC(=O)Nc2cc(Cl)ccc2Cl)c1` yielded an inhibition in [7] of 5%. In addition, the IC50 at Cruzipain [6] was > 200 µM.
Consider `COc1ccc(OC)c(CNC(=O)c2nnc(-c3ccccc3N)o2)c1`, for which the IC50 came to 8 µM against Cruzipain [1], 8 µM at Cruzipain [2] and 45 µM at Cruzipain [5].
In the case of `Nc1ccccc1-c1nnc(C(=O)NCc2ccc3c(c2)OCO3)o1`, the IC50 against Cruzipain [1] was found to be 6 µM.
Regarding `COc1ccc(-c2cc(NC(=O)c3nnc(-c4ccccc4N)o3)n[nH]2)cc1`, the IC50 against Cruzipain [1] and at Cruzipain [2] was 0.2 µM throughout. The Activity in test [4] turned out to be 3.1 µM. Further, in test [8], the outcome was Active. Moreover, in test [9], the inhibition entry was “Active”.
Turning to `Nc1ccccc1-c1nnc(C(=O)NC2Cc3ccccc3C2)o1`, the IC50 against Cruzipain [1] and on Cruzipain [6] was 11 µM throughout.
With `Nc1ccccc1-c1nnc(C(=O)NCc2cccc(N3CCOCC3)c2)o1`, on Cruzipain [1], the IC50 is 33 µM.
`Nc1ccccc1-c1nnc(C(=O)NCCCN2CCCC2=O)o1`: the IC50 against Cruzipain [1], at Cruzipain [6] and on Cruzipain [2] was > 100 µM throughout. The Activity in [4] was > 200 µM. Also, in test [10], the outcome was inactive.
For `Nc1ccccc1-c1nnc(C(=O)NCc2ccnc(N3CCOCC3)c2)o1`, the IC50 at Cruzipain [1] and at Cruzipain [6] was 83 µM throughout.
In the case of `Nc1ccccc1-c1nnc(C(=O)NCc2c(Cl)cccc2Cl)o1`, the IC50 at Cruzipain [2] came to 8 µM.
Regarding `O=C(COC(=O)c1ccccn1)Nc1cc(Cl)ccc1Cl`, the inhibition in test [7] turned out to be 16%. For the same molecule, the IC50 on Cruzipain [6] was > 200 µM.
On to `Nc1ccccc1-c1nnc(C(=O)Nc2cc(-c3cccs3)[nH]n2)o1`, for which the inhibition entry in test [11] and in test [12] was “Active” throughout.
In turn, `CCC(NC(=O)COC(=O)c1cccnc1N)c1ccc(Br)cc1` (stereo not drawn) returned an IC50 on Cruzipain [1] of 84 µM. In test [7], this molecule returned an inhibition of 65%. In addition, in test [10], the Activity came out at 250 nM.
For the molecule `CCN(CC)c1ccc(NC(=O)c2nnc(-c3ccccc3N)o2)cc1`, the midpoint of inhibition at Cruzipain [1], the IC50, lay at 36 µM.
Molecule `Nc1ccccc1-c1nnc(C(=O)Nc2ccc3[nH]ncc3c2)o1` registered an IC50 against Cruzipain [1] of 41 µM.
The same measure, in the same setting: with `CC1C2CCC(C)(C2)C1NC(=O)c1nnc(-c2ccccc2N)o1` (stereo not drawn) the figure was 36 µM; with `Nc1ccccc1-c1nnc(C(=O)NCc2ccnc(N3CCSCC3)c2)o1`, 23 µM.
Still for that read-out and setting: with `Cc1ccc(CNC(=O)c2nnc(-c3ccccc3N)o2)o1` the figure was 14 µM; with `Nc1ccccc1-c1nnc(C(=O)NC2CCNCC2)o1`, > 100 µM; with `Nc1ccccc1-c1nnc(C(=O)NCc2cccc3nsnc23)o1`, 6 µM.
In the case of `Cc1cc(NC(=O)c2nnc(-c3ccccc3N)o2)[nH]n1`, the IC50 against Cruzipain [1] and on Cruzipain [2] was 11 µM in each case.
As for `Cc1cc(NC(=O)c2nnc(-c3ccccc3N)o2)n[nH]1`, the inhibition entry in test [3] is “inactive”. In addition, the Activity in test [4] came out at 50 µM.
In the case of `Nc1ccccc1-c1nnc(C(=O)NCCN2CCNC2=O)o1`, the IC50 at Cruzipain [1] is > 100 µM.
As for `Nc1ccccc1-c1nnc(C(=O)Nc2cc(-c3cccs3)n[nH]2)o1`, the IC50 amounted to 1 µM on Cruzipain [1], 1 µM on Cruzipain [2] and 102 µM at Cruzipain [5].
Consider `CC(C)(C)c1cc(NC(=O)c2nnc(-c3ccccc3N)o2)n[nH]1`, for which the Activity in [4] amounted to 3.1 µM. The inhibition result in test [9] is “Active”.
As for `Nc1ccccc1-c1nnc(C(=O)NCc2nc3ccccc3[nH]2)o1`, it took 17 µM to reach half-maximal inhibition against Cruzipain [1] (IC50).
`Nc1ncccc1C(=O)NCC(=O)NC1CCCCC1` displayed an inhibition in test [7] of 16%.
Consider `COc1cc(CNC(=O)c2nnc(-c3ccccc3N)o2)cc(OC)c1OC`, for which, on Cruzipain [1], the IC50 was > 100 µM.
For `Nc1ncccc1C(=O)OCC(=O)NC1CCCCCC1`, the IC50 at Cruzipain [1] turned out to be 87 µM. Moreover, in test [7], the inhibition came to 68%. Besides, in [10], the Activity came out at 250 nM.
Regarding `Nc1ncccc1C(=O)OCC(=O)Nc1cc(Cl)ccc1Cl`, the IC50 is 77 µM against Cruzipain [1], 27 µM at Cruzipain [2] and 116 µM on Cruzipain [5]. Further, the inhibition in test [7] is 79%. This molecule displayed a Ki at Cruzipain [13] of 32 µM. Also, the inhibition result in [14] was “inactive”. Besides, the Activity in test [10] is 250 nM. The inhibition entry in test [15] and in test [16] was “Active” throughout.
As for `NC(=O)c1ccsc1NC(=O)COC(=O)c1cc(Br)ccc1N`, the inhibition in test [7] was found to be 61%. Besides, the IC50 at Cruzipain [6] was 90 µM.
On Cruzipain [1], `Cc1nn(-c2ccccc2)nc1CNC(=O)c1nnc(-c2ccccc2N)o1` displayed a concentration for half-maximal inhibition (IC50) of 7 µM.
`Nc1ncccc1C(=O)OCC(=O)Nc1ccc2c(c1)OCCO2` registered an inhibition in [7] of 51%. The IC50 at Cruzipain [6] turned out to be 182 µM.
As to `CC(NC(=O)c1nnc(-c2ccccc2N)o1)C12CC3CC(CC(C3)C1)C2` (stereo not drawn), the IC50 at Cruzipain [1] and at Cruzipain [6] was 18 µM in each case.
In the case of `CCN1CCC[C@H]1CNC(=O)c1nnc(-c2ccccc2N)o1`, the IC50 at Cruzipain [1], at Cruzipain [6] and on Cruzipain [2] was > 100 µM in each case. Moreover, the Activity in test [4] is > 200 µM. In addition, the result in test [10] was inactive.
`Nc1ccccc1C(=O)OCC(=O)Nc1cc(Cl)ccc1Cl` yielded an IC50 at Cruzipain [1] of 58 µM.
As for `Nc1ccccc1-c1nnc(C(=O)NCc2ccc(C(F)(F)F)c(F)c2)o1`, on Cruzipain [1], the IC50 stood at 10 µM.
On to `Nc1ncccc1C(=O)OCC(=O)Nc1ccccc1OC(F)F`, for which the inhibition in test [7] came out at 58%. For the same molecule, the IC50 at Cruzipain [6] was 126 µM.
With `Nc1ccccc1-c1nnc(C(=O)Nc2cc(-c3ccccc3)[nH]n2)o1`, the IC50 at Cruzipain [1] and at Cruzipain [2] was 0.8 µM throughout.
Regarding `CC(C)(C)c1cc(NC(=O)c2nnc(-c3ccccc3N)o2)[nH]n1`, the IC50 on Cruzipain [1] and at Cruzipain [2] was 2 µM each time.
With `Cc1cc2cc(NC(=O)c3nnc(-c4ccccc4N)o3)ccc2[nH]1`, the IC50 was 6 µM against Cruzipain [1], > 100 µM at Cruzipain [6] and 6 µM on Cruzipain [2].
As for `Cc1ccc(-c2cc(NC(=O)c3nnc(-c4ccccc4N)o3)[nH]n2)cc1`, the IC50 against Cruzipain [1] and at Cruzipain [2] was 0.5 µM in each case.
`Nc1ccccc1-c1nnc(C(=O)NCc2ccccc2N2CCOCC2)o1` had an IC50 against Cruzipain [1] of 38 µM.
`Nc1ccccc1-c1nnc(C(=O)Nc2nnc(-c3ccc(Cl)cc3)s2)o1`: the concentration for half-maximal inhibition (IC50) against Cruzipain [1] and at Cruzipain [6] was 4 µM each time.
On to `Nc1ccccc1-c1nnc(C(=O)NCc2ccc(Cn3cccn3)cc2)o1`, for which half-maximal inhibition on Cruzipain [1] (IC50) required 8 µM.
Same read-out and setting: with `Nc1ccccc1-c1nnc(C(=O)N[C@H]2CCCCNC2=O)o1` the figure was > 100 µM.
`Nc1ccccc1-c1nnc(C(=O)NCc2cccc(-n3cccn3)c2)o1` came in with an IC50 against Cruzipain [1] of 17 µM.

These data come from ChEMBL document CHEMBL1151964, “Divergent modes of enzyme inhibition in a homologous structure-activity series” (J Med Chem, 2009).
